Test results as given in ChEMBL document CHEMBL1255528, “Chemical investigation of drug-like compounds from the Australian tree, Neolitseadealbata” (Bioorg Med Chem Lett, 2010).
Counter-ions that a name gives are not always drawn.

Columns and labels:
[1] = tested on: A549; assay: Cytotoxicity against human A549 cells after 72 hrs by alamar blue assay; format: functional, cell-based; settings: A549, 72 h
Procedure, shortened: (§1)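 Screened across a human panel: A549 lung adenocarcinoma, HeLa cervical adenocarcinoma, MCF-7 breast, LNCaP and PC3 prostate, plus non-cancer HEK 293 embryonic kidney and NFF neonatal foreskin fibroblasts. IC50 reported as mean ± SD of two independent experiments.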

[2] = tested on: HeLa; assay: Cytotoxicity against human HeLa cells after 72 hrs by alamar blue assay; format: functional, cell-based; procedure, shortened: as §1
[3] = tested on: MCF7; assay: Cytotoxicity against human MCF7 cells after 72 hrs by alamar blue assay; format: functional, cell-based; settings: MCF7, 72 h; procedure, shortened: as §1
[4] = tested on: LNCaP; assay: Cytotoxicity against human LNCAP cells after 72 hrs by alamar blue assay; format: functional, cell-based; procedure, shortened: as §1
[5] = tested on: PC-3; assay: Cytotoxicity against human PC3 cells after 72 hrs by alamar blue assay; format: functional, cell-based; settings: PC-3, 72 h; procedure, shortened: as §1
[6] = Cytotoxicity against HEK cells after 72 hrs by alamar blue assay; format: cell-based; settings: Homo sapiens, HEK293, 72 h; procedure, shortened: as §1
[7] = tested on: NFF; assay: Cytotoxicity against human NFF after 72 hrs by alamar blue assay; format: cell-based; procedure, shortened: as §1
[8] = tested on: MCF7; assay: Cytotoxicity against human MCF7 cells at 100 uM after 72 hrs by alamar blue assay; format: functional; settings: MCF7, 72 h
Procedure, shortened: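 Single-concentration screen on MCF-7 breast cancer cells within the same human cell-line panel. Percent growth inhibition calculated at the one test concentration rather than as an IC50.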

[9] = Cytotoxicity against HEK cells at 100 uM after 72 hrs by alamar blue assay; format: cell-based, HEK293; settings: human; for cytotoxicity at 72 h, 100 µM: HEK cells, read-out: INH
Procedure, shortened: (§2)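 Non-cancer human cell lines, human embryonic kidney 293 (HEK 293) and neonatal foreskin fibroblasts (NFF), screened in parallel with a panel of five cancer lines. Growth inhibition is reported as percent inhibition at a single test concentration of 100.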

[10] = (§3) Cytotoxicity against human NFF at 100 uM after 72 hrs by alamar blue assay; format: cell-based; settings: NFF cells, read-out: INH; procedure, shortened: as §2
[11] = tested on: NFF; assay: as §3; format: cell-based; settings: nff, 72 h, 100 µM; procedure, shortened: as §2

Row | SMILES | IC50 [1] | IC50 [2] | IC50 [3] | IC50 [4] | IC50 [5] | IC50 [6] | IC50 [7] | inhibition at 100 µM [8] | cytotoxicity at 72 h, 100 µM [9] | cytotoxicity at 72 h, 100 µM [10] | inhibition (INH) ([9]; hek293, 72 h, 100 µM, 72 h) | inhibition (INH) [11]
1 | Oc1ccc2c(c1)-c1c3c(cc4c1[C@@H](C2)NCC4)OCO3 | 28.2 µM | 4 µM | 27.4 µM | 13.8 µM | 23 µM | 59.7 µM | 42.6 µM | – | – | – | – | –
2 | CN1CCc2cc3c(c4c2[C@H]1Cc1ccccc1-4)OCO3 | 3.4 µM | 16.6 µM | 17.7 µM | 12.7 µM | 7.7 µM | 15.9 µM | 15.2 µM | – | – | – | – | –
3 | COc1cc2c(cc1O)C[C@@H]1NCCc3cc4c(c-2c31)OCO4 | 16 µM | 28.1 µM | – | 27.4 µM | 36.4 µM | – | > 100 µM | 52% | 55% | – | – | –
4 | COc1cc2c(cc1O)C[C@@H]1NCCc3cc(O)c(OC)c-2c31 | > 100 µM | > 100 µM | > 100 µM | > 100 µM | > 100 µM | > 100 µM | > 100 µM | – | – | – | – | –
5 | COc1cc2c(cc1O)C[C@H]1c3c(cc(O)c(OC)c3-2)CCN1C | > 100 µM | > 100 µM | > 100 µM | > 100 µM | > 100 µM | > 100 µM | > 100 µM | – | – | – | – | –
6 | COc1ccc2c(c1O)[C@H](Cc1ccc(O)cc1)NCC2 | > 100 µM | > 100 µM | > 100 µM | > 100 µM | > 100 µM | > 100 µM | > 100 µM | – | – | – | – | –
7 | COc1ccc2c(c1O)[C@H](Cc1ccc(O)cc1)N(C)CC2 | > 100 µM | > 100 µM | > 100 µM | > 100 µM | > 100 µM | > 100 µM | > 100 µM | – | – | – | – | –
8 | C[N@@+]1([O-])CCc2cc3c(c4c2[C@H]1Cc1ccccc1-4)OCO3 (stereo in doubt; 3) | > 100 µM | > 100 µM | > 100 µM | > 100 µM | > 100 µM | – | – | – | 61% | 83% | – | –
9 | C[N@@+]1([O-])CCc2cc3c(c4c2[C@H]1Cc1ccccc1-4)OCO3.O=C(O)C(F)(F)F (stereo in doubt; 4) | – | – | – | – | – | – | – | – | – | – | 49% | 66%
10 | CC(=O)O[C@H]1C(=O)[C@@]2(C)[C@H]([C@H](OC(=O)c3ccccc3)[C@]3(O)C[C@H](OC(=O)[C@H](O)[C@@H](NC(=O)c4ccccc4)c4ccccc4)C(C)=C1C3(C)C)[C@]1(OC(C)=O)CO[C@@H]1C[C@@H]2O [PACLITAXEL] | 0.0038 µM | 0.0089 µM | 0.0044 µM | – | – | 0.0039 µM | 0.0047 µM | – | – | – | – | –
11 | CC[C@]1(O)C[C@H]2CN(CCc3c([nH]c4ccccc34)[C@@](C(=O)OC)(c3cc4c(cc3OC)N(C=O)[C@H]3[C@@](O)(C(=O)OC)[C@H](OC(C)=O)[C@]5(CC)C=CCN6CC[C@]43[C@@H]65)C2)C1 [VINCRISTINE SULFATE] | – | – | – | 0.0029 µM | 0.011 µM | – | – | – | – | – | – | –
